Test results published in ChEMBL document CHEMBL4219240, “Syntheses and structure-activity relationships on antibacterial and anti-ulcerative colitis properties of quaternary 13-substituted palmatines and 8-oxo-13-substituted dihydropalmatines” (Bioorg Med Chem, 2018).
Converted amounts (≈) assume the structure as drawn. The source made the active and inactive calls. The calls are words filed in the database; no cut-off is given here.

Columns and labels:
Staphylococcus aureus = assay: Antibacterial activity against clinical isolate of Staphylococcus aureus after 24 hrs by twofold microdilution broth method; type: functional
Procedure, shortened: (§1)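 Clinical isolates grown in Mueller-Hinton broth at 37 °C; inoculum diluted in MHB to 10^6 CFU. Compounds from 20,000 µg/ml DMSO stocks, twofold serial dilution across ten wells, with medium-only and organism-only controls. Incubated 24 h in ambient air. MIC taken as the lowest concentration with no visible growth by eye. Three replicates.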

Escherichia coli = assay: Antibacterial activity against clinical isolate of Escherichia coli after 24 hrs by twofold microdilution broth method; type: functional; procedure, shortened: as §1
Candida albicans = assay: Antifungal activity against Candida albicans CMCC (F) 98001 after 24 hrs by twofold microdilution broth method; type: functional; conditions: CMCC (F) 98001, 24 h
Procedure, shortened: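 Strain CMCC(F) 98001 grown in Sabouraud dextrose broth at 25 °C; inoculum diluted in SDB to 10^6 CFU. Compounds from 20,000 µg/ml DMSO stocks, twofold serial dilution across ten wells, with medium-only and organism-only controls. Incubated 24 h. MIC read by eye as the lowest concentration with no visible growth. Three replicates.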

[1] = Cytotoxicity against rat IEC-6 cells assessed as cell survival at 10 uM after 72 hrs by MTT assay relative to control; type: cell-based; conditions: read-out: Survival
Procedure, shortened: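 IEC-6 intestinal epithelial cells were exposed to each compound at a fixed 10 µM for 72 h alongside an untreated blank control. Viability was read by MTT reduction and expressed as survival rate (SR). Compounds with SR between 70% and 100% were classed as noncytotoxic or hypocytotoxic.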

IEC-6 = assay: Induction of XBP1 promoter DNA activation in rat IEC-6 cells at 10 uM after 48 hrs by dual luciferase reporter gene assay relative to control; type: cell-based
[2] = Induction of XBP1 promoter DNA activation in rat IEC-6 cells after 48 hrs by dual luciferase reporter gene assay; type: cell-based; conditions: IEC-6, 48 h
Mus musculus [3] = assay: Antiulcerogenic activity in DSS-induced acute ulcerative colitis C57BL/6J mouse model assessed as decrease in body weight at 500 mg/kg, po qd administered for 7 days (reference value: 23.96%); type: functional; parameters: scale not given: the % may be the effect or the level left
Mus musculus [4] = assay: Antiulcerogenic activity in DSS-induced acute ulcerative colitis C57BL/6J mouse model assessed as colon contracture at 500 mg/kg, po qd administered for 7 days (reference value: 41.87%); type: functional
Mus musculus [5] = assay: Inhibition of DSS-induced acute ulcerative colitis C57BL/6J mouse model at 500 mg/kg, po qd administered for 7 days relative to control; type: functional; conditions: 168 h
Mus musculus [6] = assay: Antiulcerogenic activity in DSS-induced acute ulcerative colitis C57BL/6J mouse model assessed as colon macroscopic damage index at 500 mg/kg, po qd administered for 7 days (reference value: 4.13 +/- 0.78); type: functional
Mus musculus [7] = assay: Antiulcerogenic activity in DSS-induced acute ulcerative colitis C57BL/6J mouse model assessed as disappearance of inflammatory edema at 500 mg/kg, po qd administered for 7 days by microscopic analysis; type: functional, organism-based
Procedure, shortened: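 Colitis induced by DSS in C57BL/6J mice. Agents given orally each day: test agents at 150 mg/kg as a suspension in 0.5% CMC-Na; sulfasalazine at 500 mg/kg. At study end, colon tissue was H&E stained and examined by light microscopy at ×100 for mucosal structure, epithelial cell arrangement, crypt damage, inflammatory infiltration and ulceration.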

| Structure (SMILES) | MIC (Staphylococcus aureus) [µg/mL] | MIC (Escherichia coli) [µg/mL] | MIC (Candida albicans) [µg/mL] | viability at 72 h, 10 µM [1] [%] | fold change (FC) (IEC-6) | EC50 [2] [nM] | Activity (Mus musculus [3]) [%] | Activity (Mus musculus [4]) [%] | inhibition in vivo at 500 mg/kg (Mus musculus [5]) [%] | Activity_index (Mus musculus [6]) | Activity (Mus musculus [7]) |
| --- | --- | --- | --- | --- | --- | --- | --- | --- | --- | --- | --- |
| CCC(=O)c1c2[n+](cc3c(OC)c(OC)ccc13)CCc1cc(OC)c(OC)cc1-2.[Cl-] | > 250 | > 250 | > 250 | 70 to 100 | 1.01 | 301 |  |  |  |  |  |
| CCCCCCCNCc1c2n(c(=O)c3c(OC)c(OC)ccc13)CCc1cc(OC)c(OC)cc1-2 | 125 (≈ 253 µM) | > 250 | > 250 | 70 to 100 |  |  |  |  |  |  |  |
| COc1cc2c(cc1OC)-c1c(C(C)=O)c3ccc(OC)c(OC)c3c[n+]1CC2.[Cl-] | > 250 | > 250 | > 250 | 70 to 100 |  |  |  |  |  |  |  |
| CCOC(=O)Cc1c2[n+](cc3c(OC)c(OC)ccc13)CCc1cc(OC)c(OC)cc1-2.[Cl-] | 250 | > 250 | > 250 | 70 to 100 |  |  |  |  |  |  |  |
| CCCCNC(=O)c1c2n(c(=O)c3c(OC)c(OC)ccc13)CCc1cc(OC)c(OC)cc1-2 | > 250 | > 250 | > 250 | 70 to 100 |  |  |  |  |  |  |  |
| CCOC(=O)CCCCCCc1c2[n+](cc3c(OC)c(OC)ccc13)CCc1cc(OC)c(OC)cc1-2.[Cl-] | 15.6 | > 250 | 125 | 70 to 100 |  |  |  |  |  |  |  |
| CCCNC(=O)c1c2n(c(=O)c3c(OC)c(OC)ccc13)CCc1cc(OC)c(OC)cc1-2 | > 250 | > 250 | > 250 | 70 to 100 |  |  |  |  |  |  |  |
| CCCCCNCc1c2n(c(=O)c3c(OC)c(OC)ccc13)CCc1cc(OC)c(OC)cc1-2 | > 250 | > 250 | > 250 | 70 to 100 |  |  |  |  |  |  |  |
| CCCCNCc1c2n(c(=O)c3c(OC)c(OC)ccc13)CCc1cc(OC)c(OC)cc1-2 | > 250 | > 250 | > 250 | 70 to 100 |  |  |  |  |  |  |  |
| CCCNCc1c2n(c(=O)c3c(OC)c(OC)ccc13)CCc1cc(OC)c(OC)cc1-2 | > 250 | > 250 | > 250 | 70 to 100 |  |  |  |  |  |  |  |
| CCOC(=O)CCCCCCCc1c2[n+](cc3c(OC)c(OC)ccc13)CCc1cc(OC)c(OC)cc1-2.[Cl-] | 7.81 | 250 | 62.5 | 70 to 100 |  |  |  |  |  |  |  |
| O=C(O)c1cc(/N=N/c2ccc(S(=O)(=O)Nc3ccccn3)cc2)ccc1O [SULFASALAZINE] |  |  |  |  |  |  | 6.01 | 28.22 | 55.2 | 3.13 | Active |
| CCCCCCNCc1c2n(c(=O)c3c(OC)c(OC)ccc13)CCc1cc(OC)c(OC)cc1-2 | 250 (≈ 520 µM) | > 250 | > 250 | 70 to 100 |  |  |  |  |  |  |  |
| CCOC(=O)c1c2[n+](cc3c(OC)c(OC)ccc13)CCc1cc(OC)c(OC)cc1-2.[Cl-] | > 250 | > 250 | > 250 | 70 to 100 |  |  |  |  |  |  |  |
| CCCCCCCCCNCc1c2n(c(=O)c3c(OC)c(OC)ccc13)CCc1cc(OC)c(OC)cc1-2 | 15.6 (≈ 29.9 µM) | > 250 | 62.5 (≈ 120 µM) | 70 to 100 |  |  |  |  |  |  |  |
| CCCCCNC(=O)c1c2n(c(=O)c3c(OC)c(OC)ccc13)CCc1cc(OC)c(OC)cc1-2 | > 250 | > 250 | > 250 | 70 to 100 | 1.21 | 1000 |  |  |  |  |  |
